The source of these data is ChEMBL document CHEMBL3108700, “Designing anti-inflammatory drugs from parasitic worms: a synthetic small molecule analogue of the Acanthocheilonema viteae product ES-62 prevents development of collagen-induced arthritis” (J Med Chem, 2013).

Active and inactive are the calls of the source. Unless noted, the rule behind the calls is not given here.

Data set [1] addresses T1, Toll-like receptor 4 (Mus musculus) (UniProt Q9QUK6).
T1 sequence (whole entry): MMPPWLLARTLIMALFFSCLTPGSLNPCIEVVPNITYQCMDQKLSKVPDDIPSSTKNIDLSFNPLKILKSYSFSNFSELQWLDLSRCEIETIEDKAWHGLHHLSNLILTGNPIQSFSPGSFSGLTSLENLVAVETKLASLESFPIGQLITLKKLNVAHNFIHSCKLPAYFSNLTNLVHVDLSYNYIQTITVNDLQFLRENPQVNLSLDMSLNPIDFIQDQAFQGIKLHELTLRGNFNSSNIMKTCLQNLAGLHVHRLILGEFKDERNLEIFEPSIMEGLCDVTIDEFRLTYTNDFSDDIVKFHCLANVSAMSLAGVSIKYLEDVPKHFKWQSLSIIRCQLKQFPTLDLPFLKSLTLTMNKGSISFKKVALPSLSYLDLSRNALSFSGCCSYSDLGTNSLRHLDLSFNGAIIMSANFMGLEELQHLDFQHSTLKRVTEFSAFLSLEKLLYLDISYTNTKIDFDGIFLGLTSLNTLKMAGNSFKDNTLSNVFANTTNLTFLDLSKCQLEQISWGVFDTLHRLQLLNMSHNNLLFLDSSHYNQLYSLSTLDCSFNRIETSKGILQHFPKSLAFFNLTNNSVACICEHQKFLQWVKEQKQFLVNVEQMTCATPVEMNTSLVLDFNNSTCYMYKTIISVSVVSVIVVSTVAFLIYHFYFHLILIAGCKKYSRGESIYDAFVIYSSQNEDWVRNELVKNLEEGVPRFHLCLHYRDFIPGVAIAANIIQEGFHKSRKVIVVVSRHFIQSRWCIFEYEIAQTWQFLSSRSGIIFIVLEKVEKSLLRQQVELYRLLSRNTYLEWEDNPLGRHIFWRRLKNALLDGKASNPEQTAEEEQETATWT
Kind of data set: Inhibition of TLR4 in ovalbumin pulsed BALB/c mouse BMDC co-cultured with DO-11.10 CD4+ T cells assessed as reduction of LPS-induced IL-17 production at 5 ug/mL after 3 days by ELISA. The data set is classed as cell-based. To be noted: T-cell. An outline of the steps:
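BALB/c bone marrow DCs ± compound (5 μg/mL) were treated ± S. minnesota LPS and pulsed with OVA peptide (0–300 nM). They were cocultured 3 days with naive CD4+CD62L+ DO.11.10 T cells, and IL-17A was measured by ELISA. Values are mean ± SD of duplicates from two experiments.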
In general terms: In an ELISA, binding on a coated surface is turned into a signal by an enzyme label.

In data set [2] the target is T1, Toll-like receptor 4 (Mus musculus). The experiment in a line: Inhibition of TLR4 in C57BL/6 mouse BMDC assessed as reduction of LPS-induced IL-6 production at 5 ug/mL preincubated for 2 hrs prior to LPS challenge measured after 24 hrs by ELISA. An outline of the steps: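 C57BL/6 bone marrow DCs were generated in complete RPMI with 10 ng/mL GM-CSF. They were preincubated ± compound at 5 μg/mL for 2 h, then stimulated with LPS for 24 h. TNF-α, IL-6 and IL-23 in conditioned medium were measured by ELISA. Values are means of triplicates ± SEM pooled from 4 experiments.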

The nature of data set [3]: Cytotoxicity against BLP-stimulated BALB/c mouse BMDM assessed as loss of cell viability at 5 ug/mL preincubated for 18 hrs followed by BLP challenge measured after 24 hrs by 7-AAD staining-based flow cytometric analysis. An outline of the steps: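 BALB/c bone marrow macrophages (2 × 10^5/well) were rested 24 h in complete RPMI, then given 5 μg/mL compound for 18 h. Cells were stained with 7-AAD for 10 min on ice and the dead fraction read by flow cytometry. One experiment is representative of two.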

Data set [4] deals with T2, Toll-like receptor 9 (Mus musculus) (UniProt Q9EQU3).
T2 sequence (whole entry): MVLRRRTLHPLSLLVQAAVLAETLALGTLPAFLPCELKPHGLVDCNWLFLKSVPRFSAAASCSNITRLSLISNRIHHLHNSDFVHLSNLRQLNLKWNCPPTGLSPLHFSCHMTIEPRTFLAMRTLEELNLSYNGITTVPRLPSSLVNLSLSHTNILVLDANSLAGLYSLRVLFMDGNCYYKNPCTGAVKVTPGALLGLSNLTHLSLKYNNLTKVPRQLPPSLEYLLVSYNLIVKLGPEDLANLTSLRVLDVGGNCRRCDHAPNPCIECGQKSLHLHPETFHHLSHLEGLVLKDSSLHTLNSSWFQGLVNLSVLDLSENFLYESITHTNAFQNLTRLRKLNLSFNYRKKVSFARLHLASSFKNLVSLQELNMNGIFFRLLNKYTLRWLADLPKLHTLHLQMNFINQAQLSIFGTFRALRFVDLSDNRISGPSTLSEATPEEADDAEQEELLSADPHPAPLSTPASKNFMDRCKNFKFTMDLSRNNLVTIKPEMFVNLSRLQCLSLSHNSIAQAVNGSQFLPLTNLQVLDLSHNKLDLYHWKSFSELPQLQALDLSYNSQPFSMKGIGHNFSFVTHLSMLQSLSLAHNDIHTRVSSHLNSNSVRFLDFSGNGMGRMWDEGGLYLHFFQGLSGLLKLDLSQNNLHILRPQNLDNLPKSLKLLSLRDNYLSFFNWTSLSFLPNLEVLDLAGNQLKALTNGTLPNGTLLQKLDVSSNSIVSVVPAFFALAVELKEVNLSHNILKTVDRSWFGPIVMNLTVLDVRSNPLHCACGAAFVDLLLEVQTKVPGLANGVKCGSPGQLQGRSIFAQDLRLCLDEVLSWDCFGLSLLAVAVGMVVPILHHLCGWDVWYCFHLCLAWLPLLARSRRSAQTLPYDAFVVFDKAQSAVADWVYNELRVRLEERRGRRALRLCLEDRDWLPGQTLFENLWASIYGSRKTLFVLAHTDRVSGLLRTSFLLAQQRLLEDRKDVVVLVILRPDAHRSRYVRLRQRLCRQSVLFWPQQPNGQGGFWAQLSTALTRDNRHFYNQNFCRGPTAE
Kind of data set: Inhibition of TLR9 in BALB/c mouse BMDM assessed as downregulation of CpG-stimulated IL-12p40 level at 5 ug/ml preincubated for 18 hrs followed by CpG challenge measured after 24 hrs by ELISA relative to control. An outline of the steps: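 BALB/c male bone marrow macrophages were differentiated 7 days with L929 supernatant (≥99% CD11b+/F4/80+). Cells were plated at 2 × 10^5/well in triplicate, rested overnight, and given compounds at 5 μg/mL for 18 h. They were then stimulated with 100 ng/mL S. minnesota LPS, 10 ng/mL Pam3CSK4 (BLP) or 0.01 μM CpG for 24 h. Supernatant IL-12p40 and IL-6 were measured by ELISA (sensitivity 16 pg/mL).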

Turning to `CN(C)CCS(=O)(=O)Cc1ccc(Br)cc1`, the inhibition result in data set [1], in data set [2] and in data set [4] was “Active” in each case. Also, in data set [3], the Activity result is listed as “Non-toxic”.
